Data published in ChEMBL document CHEMBL1129059, “Antitumor properties of some 2-[(dimethylamino)methyl]phenylgold(III) complexes” (J Med Chem, 1996).

Experiments:
Type in all cases: functional, organism-based
Mus musculus [1] = assay: Compound was evaluated for antitumor activity (T/C) in PNX/109/TC carcinoma Xenograft, at a dosage 10 mg/kg on day 7; set-up: dose 10 mg/kg
Method in brief: (§1)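 PNX/109/TC (CH1) ovarian tumor fragments implanted subcutaneously in the flanks of nude mice. Once tumors were palpable, mice were randomized into 6 per treated group and 10 controls. Dosing was ip in arachis oil on days 0, 7, 14 and 21, at the MTD and two 2-fold dilutions, with tumor dimensions taken on days 0, 7, 14, 21 and 28. T/C is treated RTV over control RTV, with RTV relative to start volume.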

Mus musculus [2] = assay: Compound was evaluated for antitumor activity (T/C) in HT1376 carcinoma Xenograft, at a dosage 6.25 mg/kg on day 14; set-up: dose 6.25 mg/kg
Method in brief: (§2)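 Nude mice carrying subcutaneous flank HT1376 fragments; treatment began once tumors were established and palpable, randomized into groups of 6 treated and 10 control mice. Dosing was ip as a suspension in 0.5% carboxymethylcellulose in 0.9% saline on days 0, 7, 14 and 21, at the MTD and two 2-fold dilutions. Tumors were measured on days 0-28. RTV = 100(mean volume at assessment)/(mean start volume); T/C = treated RTV/control RTV.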

Mus musculus [3] = assay: Compound was evaluated for antitumor activity (RTV) in HT1376 carcinoma Xenograft, at a dosage 12.5 mg/kg on day 14; set-up: dose 12.5 mg/kg
Method in brief: (§3)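 HT1376 tumor fragments implanted subcutaneously in nude mice flanks; mice with established palpable tumors randomized into groups of 6 (controls 10). Compounds given intraperitoneally as suspensions in 0.5% carboxymethylcellulose in 0.9% saline, on days 0, 7, 14 and 21. Tumor dimensions on days 0, 7, 14, 21, 28. RTV = 100(mean tumor volume at assessment)/(mean start volume).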

Mus musculus [4] = assay: Compound was evaluated for antitumor activity (RTV) in PNX/109/TC carcinoma Xenograft, at a dosage 5 mg/kg on day 21; set-up: dose 5 mg/kg
Method in brief: (§4)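 PXN/109/TC (CH1) ovarian tumor fragments implanted subcutaneously in nude mice flanks; established palpable tumors, groups of 6 (controls 10). Dosed intraperitoneally as suspension in arachis oil on days 0, 7, 14, 21. Tumors measured days 0, 7, 14, 21, 28. RTV = 100(mean tumor volume at assessment)/(mean start volume).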

Mus musculus [5] = assay: Compound was evaluated for antitumor activity (T/C) in PNX/109/TC carcinoma Xenograft, at a dosage 5 mg/kg on day 28; set-up: dose 5 mg/kg; method in brief: as §1
Mus musculus [6] = assay: Compound was evaluated for antitumor activity (RTV) in HT1376 carcinoma Xenograft, at a dosage 12.5 mg/kg on day 7; set-up: dose 12.5 mg/kg; method in brief: as §3
Mus musculus [7] = assay: Compound was evaluated for antitumor activity (T/C) in HT1376 carcinoma Xenograft, at a dosage 25 mg/kg on day 14; set-up: dose 25 mg/kg
Method in brief: (§5)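 Subcutaneous HT1376 xenografts in nude mice, 6 per treated group and 10 controls. Intraperitoneal dosing as suspensions in 0.5% carboxymethylcellulose/0.9% saline on days 0, 7, 14, 21; tumors measured weekly to day 28. T/C = RTV of treated group / RTV of untreated control group; significance by t-test at the 5% level.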

Mus musculus [8] = assay: Compound was evaluated for antitumor activity (T/C) in HT1376 carcinoma Xenograft, at a dosage 6.25 mg/kg on day 28; set-up: dose 6.25 mg/kg; method in brief: as §2
Mus musculus [9] = assay: Compound was evaluated for antitumor activity (RTV) in HT1376 carcinoma Xenograft, at a dosage 25 mg/kg on day 14; set-up: dose 25 mg/kg; method in brief: as §3
Mus musculus [10] = assay: Compound was evaluated for antitumor activity (T/C) in HT1376 carcinoma Xenograft, at a dosage 12.5 mg/kg on day 28; set-up: dose 12.5 mg/kg; method in brief: as §5
Mus musculus [11] = assay: Compound was evaluated for antitumor activity (RTV) in PNX/109/TC carcinoma Xenograft, at a dosage 5 mg/kg on day 14; set-up: dose 5 mg/kg; method in brief: as §4
Mus musculus [12] = assay: Compound was evaluated for antitumor activity (T/C) in HT1376 carcinoma Xenograft, at a dosage 25 mg/kg on day 7; set-up: dose 25 mg/kg; method in brief: as §2
Mus musculus [13] = assay: Compound was evaluated for antitumor activity (T/C) in HT1376 carcinoma Xenograft, at a dosage 25 mg/kg on day 28; set-up: dose 25 mg/kg; method in brief: as §2
Mus musculus [14] = assay: Compound was evaluated for antitumor activity (T/C) in HT1376 carcinoma Xenograft, at a dosage 25 mg/kg on day 21; set-up: dose 25 mg/kg; method in brief: as §5
Mus musculus [15] = assay: Compound was evaluated for antitumor activity (RTV) in HT1376 carcinoma Xenograft, at a dosage 6.25 mg/kg on day 14; set-up: dose 6.25 mg/kg; method in brief: as §3
Mus musculus [16] = assay: Compound was evaluated for antitumor activity (RTV) in PNX/109/TC carcinoma Xenograft, at a dosage 10 mg/kg on day 28; set-up: dose 10 mg/kg; method in brief: as §4

Q: With “Acetato[2-(dimethylamino)methyl]phenyl-C,N]gold-(III)” as the substance, how does the T/C (Mus musculus [1]) read?
A: Its T/C is 0.76.

Q: What about the T/C (Mus musculus [2]) of the same substance?
A: Its T/C is 1.43.

Q: And the RTV (Mus musculus [3])?
A: Its RTV is 498.

Q: And the RTV (Mus musculus [4])?
A: The RTV was 423.

Q: And the T/C (Mus musculus [5])?
A: The T/C was 1.08.

Q: What about the RTV (Mus musculus [6]) of the same substance?
A: The RTV was 212.

Q: What about the T/C (Mus musculus [7]) of the same substance?
A: The T/C was 0.9.

Q: And the T/C (Mus musculus [8])?
A: The T/C was 1.16.

Q: And the RTV (Mus musculus [9])?
A: Its RTV is 454.

Q: And the T/C (Mus musculus [10])?
A: Its T/C is 0.75.

Q: What about the RTV (Mus musculus [11]) of the same substance?
A: Its RTV is 282.

Q: And the T/C (Mus musculus [12])?
A: The T/C was 0.93.

Q: What about the T/C (Mus musculus [13]) of the same substance?
A: The T/C was 0.6.

Q: What about the T/C (Mus musculus [14]) of the same substance?
A: Its T/C is 0.76.

Q: And the RTV (Mus musculus [15])?
A: Its RTV is 724.

Q: What about the RTV (Mus musculus [16]) of the same substance?
A: Its RTV is 833.
